Measured values from PubChem BioAssay AID602319 (The Scripps Research Institute Molecular Screening Center, 2012).
Activity calls are given as the source filed them.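 How the source made its calls: active means inhibition of at least 50% at 0.01 µM compound; inactive means the rest.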

Target: Monoacylglycerol lipase ABHD6 (Mus musculus) (UniProt Q8R2Y0)
Assay: off-target ABHD6 activity blockade – biochemical, gel-based competitive ABPP, fluorescence, mouse, in vitro, selectivity assay for DAGLb inhibitor project, late-stage follow-up (AID 602319)
Settings: Neuro-2A membrane proteome, HT-01 probe, stronger effect = higher value
Procedure, shortened: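 Material – Neuro-2A cell membrane proteome, native mouse ABHD6 · Medium – DPBS · Reagent – HT-01 probe at 1 µM · Times – compound preincubation 30 min, probe labelling 30 min, 37 °C · Measured by – SDS-PAGE with in-gel fluorescence scan, band integrated optical density · Controls – DMSO-only high control, blank gel region as low control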

Monoacylglycerol lipase ABHD6 (Mus musculus), sequence (Q8R2Y0 whole entry, looked up): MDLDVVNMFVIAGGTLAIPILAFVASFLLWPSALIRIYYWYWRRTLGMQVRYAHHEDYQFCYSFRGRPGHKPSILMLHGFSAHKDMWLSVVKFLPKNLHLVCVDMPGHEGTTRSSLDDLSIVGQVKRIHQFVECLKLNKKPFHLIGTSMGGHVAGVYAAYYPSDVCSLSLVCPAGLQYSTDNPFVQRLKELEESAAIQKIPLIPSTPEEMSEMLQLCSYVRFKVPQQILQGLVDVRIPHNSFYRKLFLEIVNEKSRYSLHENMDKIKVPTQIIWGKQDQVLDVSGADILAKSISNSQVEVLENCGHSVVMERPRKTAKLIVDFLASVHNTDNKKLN

COc1ccccc1-c1ccc(-c2cn(C(=O)N3CCC(Cc4ccccc4)CC3)nn2)cc1
inhibition (ABHD6 inhibition, at 0.001 µM): 78% | inhibition (at 0.01 µM): 100%

NC(=O)c1ccc(-c2ccc(-c3cn(C(=O)N4CCCCC4c4ccccc4)nn3)cc2)cc1 (centres undefined)
inhibition (ABHD6 inhibition, at 0.001 µM): 17% | inhibition (at 0.01 µM): 27% (inactive)

O=C(N1CCCCC1c1ccccc1)n1cc(-c2ccc(-c3ccc(CO)cc3)cc2)nn1 (centres undefined)
inhibition (ABHD6 inhibition, at 0.001 µM): 18% | inhibition (at 0.01 µM): 47% (inactive)

COc1ccccc1-c1ccc(-c2cn(C(=O)N3CCCC(Cc4ccccc4)C3)nn2)cc1 (centres undefined)
inhibition (ABHD6 inhibition, at 0.001 µM): 53% | inhibition (at 0.01 µM): 100%

O=C(O)c1cccc(-c2ccc(-c3cn(C(=O)N4CCCCC4CCc4ccccc4)nn3)cc2)c1 (centres undefined)
inhibition (ABHD6 inhibition, at 0.001 µM): 33% | inhibition (at 0.01 µM): 94%

O=C(N1CCCCC1Cc1ccccc1)n1cc(-c2ccc(-c3cccc(CO)c3)cc2)nn1 (centres undefined)
inhibition (ABHD6 inhibition, at 0.001 µM): 41% | inhibition (at 0.01 µM): 90%

O=C(c1ccc(-c2ccc(-c3cn(C(=O)N4CCCCC4Cc4ccccc4)nn3)cc2)cc1)N1CCCCC1 (centres undefined)
inhibition (ABHD6 inhibition, at 0.001 µM): 9% | inhibition (at 0.01 µM): 79%

COc1ccccc1-c1ccc(-c2cn(C(=O)N3CCCCC3c3ccccc3)nn2)cc1 (centres undefined)
inhibition (ABHD6 inhibition, at 0.001 µM): 32% | inhibition (at 0.01 µM): 90%

O=C(N1CCCCC1c1ccccc1)n1cc(C(O)(c2ccccc2)c2ccccc2)nn1 (centres undefined)
inhibition (ABHD6 inhibition, at 0.001 µM): 32% | inhibition (at 0.01 µM): 47% (inactive)

O=C(O)c1cccc(-c2ccc(-c3cn(C(=O)N4CCCCC4c4ccccc4)nn3)cc2)c1 (centres undefined)
inhibition (ABHD6 inhibition, at 0.001 µM): 36% | inhibition (at 0.01 µM): 100%

O=C(O)c1ccc(-c2ccc(-c3cn(C(=O)N4CCCCC4CCc4ccccc4)nn3)cc2)cc1 (centres undefined)
inhibition (ABHD6 inhibition, at 0.001 µM): 7% | inhibition (at 0.01 µM): 10% (inactive)

O=C(N1CCCCC1CCc1ccccc1)n1cc(-c2ccc(-c3ccccc3)cc2)nn1 (centres undefined)
inhibition (ABHD6 inhibition, at 0.001 µM): 21% | inhibition (at 0.01 µM): 40% (inactive)

O=C(N1CCCCC1c1ccccc1)n1cc(-c2ccc(-c3ccccc3CO)cc2)nn1 (centres undefined)
inhibition (ABHD6 inhibition, at 0.001 µM): 38% | inhibition (at 0.01 µM): 98%

O=C(c1ccc(-c2ccc(-c3cn(C(=O)N4CCCCC4c4ccccc4)nn3)cc2)cc1)N1CCCCC1 (centres undefined)
inhibition (ABHD6 inhibition, at 0.001 µM): 35% | inhibition (at 0.01 µM): 94%

COc1ccccc1-c1ccc(-c2cn(C(=O)N3CCCCC3CCc3ccccc3)nn2)cc1 (centres undefined)
inhibition (ABHD6 inhibition, at 0.001 µM): 27% | inhibition (at 0.01 µM): 70%

COc1ccc(-c2ccc(-c3cn(C(=O)N4CCCCC4c4ccccc4)nn3)cc2)cc1 (centres undefined)
inhibition (ABHD6 inhibition, at 0.001 µM): 8% | inhibition (at 0.01 µM): 18% (inactive)

O=C(N1CCCCC1c1ccccc1)n1cc(-c2ccc(-c3ccccc3)cc2)nn1 (centres undefined)
inhibition (ABHD6 inhibition, at 0.001 µM): 18% | inhibition (at 0.01 µM): 66%
